Measurements reported in ChEMBL document CHEMBL1128333, “Derivatives of cis-2-amino-8-hydroxy-1-methyltetralin: mixed 5-HT1A-receptor agonists and dopamine D2-receptor antagonists” (J Med Chem, 1995).

Legend:
Rattus norvegicus [1] = assay: Cage leaving response was studied in rats after subcutaneous administration of 32 uM/Kg of compound; 0/4; assay type: functional
Rattus norvegicus [2] = species on record: Rattus norvegicus; assay: HVA (Homovanillic acid)content of rat striatum reflecting DA metabolism and turnover; assay type: functional; set-up: concentration or dose not given beside the values
Rattus norvegicus [3] = species on record: Rattus norvegicus; assay: 5-HT content of rat hippocampus reflecting 5-HT metabolism and turnover; assay type: functional; set-up: concentration or dose not given beside the values
Procedure, shortened: (§1)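 Male Sprague–Dawley rats (260–310 g) received compound sc in 0.9% NaCl; saline controls. Rats were decapitated 35–45 min post-injection, and hippocampus and striatum were dissected and frozen. Tissue was homogenized in 0.1 M perchloric acid with α-methyl-5-hydroxytryptophan as internal standard, centrifuged and filtered, then analysed by HPLC-EC at 0.85 V (mobile phase pH 2.69, 35 °C). Values are percent of control, mean ± SEM.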

Rattus norvegicus [4] = species on record: Rattus norvegicus; assay: DOPAC (3,4-dihydroxyphenylacetic acid) content of rat striatum reflecting DA metabolism and turnover; assay type: functional; set-up: concentration or dose not given beside the values; procedure, shortened: as §1
Rattus norvegicus [5] = species on record: Rattus norvegicus; assay: DA (dopamine) content of rat striatum reflecting DA metabolism and turnover; assay type: functional; procedure, shortened: as §1
Rattus norvegicus [6] = species on record: Rattus norvegicus; assay: Ratio of turnover (DOPAC to DA) in rat brain striatum compared to control.; assay type: functional; procedure, shortened: as §1
[7] = biological target: T1, 5-hydroxytryptamine receptor 1A (Rattus norvegicus, UniProt P19327); assay: Binding affinity for 5-hydroxytryptamine 1A receptor in rat brain tissue using [3H]8-OH-DPAT as radioligand; assay type: tissue-based
T1 sequence (P19327 whole entry): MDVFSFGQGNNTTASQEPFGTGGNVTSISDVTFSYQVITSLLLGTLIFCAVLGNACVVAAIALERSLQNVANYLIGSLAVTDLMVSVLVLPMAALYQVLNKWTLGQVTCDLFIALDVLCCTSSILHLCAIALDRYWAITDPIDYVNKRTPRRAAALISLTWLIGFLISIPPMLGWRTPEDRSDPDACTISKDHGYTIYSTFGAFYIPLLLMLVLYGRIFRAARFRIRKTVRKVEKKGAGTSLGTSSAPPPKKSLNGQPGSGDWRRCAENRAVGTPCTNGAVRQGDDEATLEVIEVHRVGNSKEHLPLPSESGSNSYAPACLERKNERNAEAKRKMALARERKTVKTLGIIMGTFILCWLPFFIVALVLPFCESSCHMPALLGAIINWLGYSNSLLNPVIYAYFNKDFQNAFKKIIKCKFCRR
Procedure, shortened: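 Membranes from male Sprague–Dawley rat cortex plus hippocampus, homogenized in 50 mM Tris-HCl with 4.0 mM CaCl2 and 5.7 mM ascorbic acid, pH 7.5, and preincubated 10 min at 37 °C with 10 μM pargyline. Assay used 5 mg/mL tissue and 2 nM [3H]-8-OH-DPAT, 10 min at 37 °C. Nonspecific binding was defined with 10 μM 5-HT. Bound ligand was separated on GF/B filters and counted; data were fitted by nonlinear regression.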

Rattus norvegicus [8] = species on record: Rattus norvegicus; assay: Ratio of serotonin turnover (5HIAA to 5-HT) in rat brain hippocampus compared to control; assay type: functional; procedure, shortened: as §1
Rattus norvegicus [9] = assay: Flat body posture behavior was studied in rats after subcutaneous administration of 32 uM/Kg of compound; 4/4; assay type: functional
Procedure, shortened: (§2)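 Test compounds were given at 32 μmol/kg and the reference 5-HT1A agonist at 1 μmol/kg. Flat body posture, forepaw treading and hind limb abduction were each scored as absent or present. Values are animals showing the behavior out of animals tested, analysed by Fisher's exact test. Male Sprague–Dawley rats, 260–310 g.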

Rattus norvegicus [10] = species on record: Rattus norvegicus; assay: 5-HIAA (5-Hydroxyindoleacetic acid) content of rat hippocampus reflecting 5-HT metabolism and turnover; assay type: functional; set-up: concentration or dose not given beside the values; procedure, shortened: as §1
Rattus norvegicus [11] = assay: Change in body temperature in rats after subcutaneous administration; assay type: functional
Procedure, shortened: (§3)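 Rectal temperature was taken with an electrical thermometer, probe inserted 3.5 cm, before and 30 min after sc injection in 0.9% NaCl. Values are the change from the preinjection reading, analysed by Tukey HSD versus saline-treated rats. Male Sprague–Dawley rats, 260–310 g.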

D(2) dopamine receptor = D(2) dopamine receptor (Homo sapiens, UniProt P14416); assay: In vitro binding affinity towards human Dopamine receptor D2A was determined in mouse fibroblast LtK cells using [3H]raclopride; assay type: cell-based
D(2) dopamine receptor, sequence (P14416 whole entry): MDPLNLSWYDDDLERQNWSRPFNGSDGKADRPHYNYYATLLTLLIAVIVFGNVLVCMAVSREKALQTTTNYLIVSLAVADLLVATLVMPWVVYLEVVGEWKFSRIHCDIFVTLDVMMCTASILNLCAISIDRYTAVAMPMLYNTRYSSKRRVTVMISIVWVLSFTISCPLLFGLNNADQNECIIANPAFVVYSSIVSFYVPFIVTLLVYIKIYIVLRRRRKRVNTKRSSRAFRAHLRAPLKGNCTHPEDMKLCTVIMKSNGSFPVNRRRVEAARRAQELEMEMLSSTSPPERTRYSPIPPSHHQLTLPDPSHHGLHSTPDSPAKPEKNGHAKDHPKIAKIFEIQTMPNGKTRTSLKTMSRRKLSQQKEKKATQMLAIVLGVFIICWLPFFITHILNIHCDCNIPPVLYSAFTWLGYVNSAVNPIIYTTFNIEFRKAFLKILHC
Procedure, shortened: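 Membranes from Ltk− mouse fibroblasts stably expressing human D2A receptors, at 80–100 pM receptor. Buffer was 50 mM Tris-HCl, 120 mM NaCl, 5 mM KCl, 1.5 mM CaCl2, 4 mM MgCl2, 1 mM EDTA, pH 7.4. Incubation with [3H]raclopride was 60 min at 22 °C, in duplicate, with 1 μM (+)-butaclamol for nonspecific binding. Bound ligand was separated on GF/B filters; data were fitted by nonlinear regression.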

Rattus norvegicus [12] = assay: Forepaw treading (FPT) behavior was studied in rats after subcutaneous administration of 32 uM/Kg of compound; 4/4; assay type: functional; procedure, shortened: as §2
Rattus norvegicus [13] = assay: Change in body temperature was studied in rats upon subcutaneous administration of 1 uM/Kg of compound; assay type: functional; procedure, shortened: as §3
Rattus norvegicus [14] = assay: Forepaw treading (FPT) behavior was studied in rats after subcutaneous administration of 1 uM/Kg of compound; 7/7; assay type: functional; procedure, shortened: as §2
Rattus norvegicus [15] = assay: Cage leaving response was studied in rats after subcutaneous administration of 1 uM/Kg of compound; 0/7; assay type: functional
Rattus norvegicus [16] = assay: Flat body posture behavior was studied in rats after subcutaneous administration of 1 uM/Kg of compound; 7/7; assay type: functional; procedure, shortened: as §2
Rattus norvegicus [17] = assay: Forepaw treading (FPT) behavior was studied in rats after subcutaneous administration of 32 uM/Kg of compound; 0/4; assay type: functional; procedure, shortened: as §2
Rattus norvegicus [18] = assay: Cage leaving response was studied in rats after subcutaneous administration of 32 uM/Kg of compound; 1/4; assay type: functional
Rattus norvegicus [19] = assay: Flat body posture behavior was studied in rats after subcutaneous administration of 32 uM/Kg of compound; 0/4; assay type: functional; procedure, shortened: as §2
Rattus norvegicus [20] = assay: Forepaw treading (FPT) behavior was studied in rats after subcutaneous administration of 32 uM/Kg of compound; 0/5; assay type: functional
Rattus norvegicus [21] = assay: Flat body posture behavior was studied in rats after subcutaneous administration of 32 uM/Kg of compound; 3/5; assay type: functional; procedure, shortened: as §2
Rattus norvegicus [22] = assay: Cage leaving response was studied in rats after subcutaneous administration of 32 uM/Kg of compound; 1/5; assay type: functional
Rattus norvegicus [23] = assay: Cage leaving response was studied in rats after subcutaneous administration of 32 uM/Kg of compound; 2/5; assay type: functional
Rattus norvegicus [24] = assay: Flat body posture behavior was studied in rats after subcutaneous administration of 32 uM/Kg of compound; 0/5; assay type: functional

Row | Compound | Cage leaving (Rattus norvegicus [1]) | Control (Rattus norvegicus [2]) [%] | Control (Rattus norvegicus [3]) [%] | Control (Rattus norvegicus [4]) [%] | Control (Rattus norvegicus [5]) [%] | Ratio (Rattus norvegicus [6]) | Ki [7] [nM] | Ratio (Rattus norvegicus [8]) | FBP (Rattus norvegicus [9]) | Control (Rattus norvegicus [10]) [%] | Change of body temperature (Rattus norvegicus [11]) [°C] | Ki (D(2) dopamine receptor) [nM] | FPT (Rattus norvegicus [12]) | FPT (Rattus norvegicus [20]) | further results
1 | CCCN(CCC)[C@@H]1CCc2cccc(OC)c2[C@@H]1C | 0 | 121 | 108 | 134 | 89 | 151 | 6 | 70 | 4 | 76 | -2.5 | 33.9 | 4 | – | –
2 | CCCN(CCC)[C@@H]1CCc2cccc(O)c2C1 | – | 105 | 130 | 109 | 108 | – | – | – | – | 80 | – | – | – | – | Change of body temperature (Rattus norvegicus [13]): -2.6 °C; FPT (Rattus norvegicus [14]): 7; Cage leaving (Rattus norvegicus [15]): 0; FBP (Rattus norvegicus [16]): 7
3 | CCCN(CCC)[C@H]1CCc2cccc(OC)c2[C@H]1C | – | 53 | 81 | 80 | 118 | 69 | 285 | 96 | – | 79 | -1.2 | 1050 | – | – | FPT (Rattus norvegicus [17]): 0; Cage leaving (Rattus norvegicus [18]): 1; FBP (Rattus norvegicus [19]): 0
4 | CCCN(CCC)[C@@H]1CCc2cccc(O)c2[C@@H]1C | 0 | 196 | 121 | 225 | 83 | 275 | – | 72 | 4 | 88 | -0.2 | 30 | 4 | – | –
5 | CCCN(CCC)[C@@H]1CCc2ccccc2[C@@H]1C | – | 168 | 94 | 152 | 95 | 164 | 49 | 98 | – | 92 | -0.7 | 87 | – | 0 | FBP (Rattus norvegicus [21]): 3; Cage leaving (Rattus norvegicus [22]): 1
6 | CCCN(CCC)[C@H]1CCc2cccc(C(=O)OC)c2[C@H]1C | – | 104 | 86 | 97 | 96 | 103 | 417 | 131 | – | 112 | -0.1 | – | – | 0 | Cage leaving (Rattus norvegicus [23]): 2; FBP (Rattus norvegicus [24]): 0
